Activity calls are given as the source filed them. No cut-off for these calls is given here.
What was measured:
[1] = target: Mitogen-activated protein kinase 13 (Homo sapiens) (UniProt O15264); assay: Inhibition of recombinant human GST-tagged P38delta (1 to 365 residues) expressed in Escherichia coli assessed as remaining activity at 1 uM using MBP as substrate incubated for 30 mins in presence of [gamma-33P]ATP by filter binding method relative to control
Summary of the method: (§1)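 Screened at the International Centre for Protein Kinase Profiling against a 140-kinase panel, with inhibitor at 0.1 or 1 μM; activity expressed as percentage of DMSO control reactions, mean of triplicate reactions.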

[2] = target: MAP kinase-interacting serine/threonine-protein kinase 2 (Homo sapiens) (UniProt Q9HBH9); assay: Inhibition of recombinant human N-terminal GST/C-terminal His6-tagged MNK2alpha (2 to 465 residues) expressed in Escherichia coli assessed as remaining activity at 1 uM using eIF4E as substrate incubated for 30 mins in presence of [gamma-33P]ATP by filter binding method relative to control; summary of the method: as §1
[3] = target: T1, Aurora kinase A (Homo sapiens) (UniProt O14965); assay: Inhibition of recombinant human N-terminal […] Aurora A (2 to 403 residues) expressed in Escherichia coli assessed as remaining activity at 1 uM using LRRLSLGLRRLSLGLRRLSLGLRRLSLG as substrate incubated for 30 mins in presence of [gamma-33P]ATP by filter binding method relative to control; summary of the method: as §1
T1 sequence (whole entry): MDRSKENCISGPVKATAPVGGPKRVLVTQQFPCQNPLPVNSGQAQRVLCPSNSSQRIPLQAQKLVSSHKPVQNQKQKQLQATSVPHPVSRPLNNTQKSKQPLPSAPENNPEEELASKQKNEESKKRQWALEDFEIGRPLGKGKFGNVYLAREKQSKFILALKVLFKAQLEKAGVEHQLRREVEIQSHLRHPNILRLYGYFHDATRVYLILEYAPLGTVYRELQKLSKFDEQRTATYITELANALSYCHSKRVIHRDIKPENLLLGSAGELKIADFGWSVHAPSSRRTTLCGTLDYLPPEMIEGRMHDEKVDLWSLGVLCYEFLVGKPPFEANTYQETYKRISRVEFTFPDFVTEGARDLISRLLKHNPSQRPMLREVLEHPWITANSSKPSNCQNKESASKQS

[4] = target: Dual specificity tyrosine-phosphorylation-regulated kinase 3 (Homo sapiens) (UniProt O43781); assay: Inhibition of recombinant human N-terminal GST-tagged DYRK3 (1 to 588 residues) expressed in Escherichia coli assessed as remaining activity at 1 uM using KKISGRLSPIMTEQ as substrate incubated for 30 mins in presence of [gamma-33P]ATP by filter binding method relative to control; summary of the method: as §1
[5] = target: Mitogen-activated protein kinase kinase kinase 11 (Homo sapiens) (UniProt Q16584); assay: Inhibition of recombinant human N-terminal GST-tagged MLK3 (96 to 386 residues) expressed in baculovirus infected Sf21 cells assessed as remaining activity at 1 uM using MBP as substrate incubated for 30 mins in presence of [gamma-33P]ATP by filter binding method relative to control; summary of the method: as §1
[6] = target: T2, NUAK family SNF1-like kinase 1 (Homo sapiens) (UniProt O60285); assay: Inhibition of NUAK1 in HEK293 cells assessed as reduction in MYPT1 phosphorylation at Ser445 residue incubated for 16 hrs by immunoblot analysis; format: cell-based; settings: dose 3-10 µM
T2 sequence (whole entry): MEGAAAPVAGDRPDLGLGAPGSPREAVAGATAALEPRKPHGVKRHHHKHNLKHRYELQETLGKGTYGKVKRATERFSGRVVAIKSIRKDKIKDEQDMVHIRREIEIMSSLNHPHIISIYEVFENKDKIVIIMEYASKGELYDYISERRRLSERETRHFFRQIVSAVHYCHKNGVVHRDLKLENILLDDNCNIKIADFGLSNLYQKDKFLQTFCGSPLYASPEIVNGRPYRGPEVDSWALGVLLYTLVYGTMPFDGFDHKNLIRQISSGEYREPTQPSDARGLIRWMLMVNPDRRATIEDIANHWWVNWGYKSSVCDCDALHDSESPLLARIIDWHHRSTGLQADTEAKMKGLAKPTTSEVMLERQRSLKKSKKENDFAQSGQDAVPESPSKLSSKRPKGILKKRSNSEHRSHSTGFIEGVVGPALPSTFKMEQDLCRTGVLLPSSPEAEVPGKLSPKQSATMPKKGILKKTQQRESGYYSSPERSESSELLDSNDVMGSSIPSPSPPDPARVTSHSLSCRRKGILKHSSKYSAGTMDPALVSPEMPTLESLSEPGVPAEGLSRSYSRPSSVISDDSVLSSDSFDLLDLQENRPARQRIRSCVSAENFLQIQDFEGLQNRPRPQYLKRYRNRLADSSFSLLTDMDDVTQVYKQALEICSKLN
Summary of the method: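 HEK-293 cells exposed to inhibitor or DMSO for 16 h; medium replaced by EDTA-PBS dissociation buffer with the same inhibitor concentration to induce detachment (gentle tapping, 70 g, 3 min); cells lysed at once; MYPT1 immunoprecipitated from 0.5 mg lysate, blotted for p-Ser445 and total MYPT1; repeated three times.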

[7] = target: T2, NUAK family SNF1-like kinase 1 (Homo sapiens); assay: Inhibition of NUAK1 (unknown origin) expressed in HEK293 cells assessed as reduction in MYPT1 phosphorylation at Ser445 residue at 30 uM incubated for 16 hrs by immunoblot analysis; format: cell-based
Summary of the method: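 HEK-293 Flp/In T-Rex cells stably expressing HA–NUAK1 or HA–NUAK1[A195T] (doxycycline 0.1 μg/ml, 16–24 h to induce) treated with inhibitor 16 h, then detached in EDTA-PBS dissociation buffer containing the same inhibitor concentration, tapped and spun 70 g 3 min; lysed, endogenous MYPT1 immunoprecipitated from 0.5 mg lysate and immunoblotted for p-Ser445 and total MYPT1; three separate experiments.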

[8] = test system: U2OS; assay: Antiproliferative activity against human U2OS cells assessed as reduction in cell viability at 10 uM after 5 days by CellTiter 96 non-radioactive cell proliferation assay; format: functional, cell-based; settings: time 5.0 day
Summary of the method: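 Colorimetric CellTiter 96 AQueous proliferation assay in 96-well format; 2000 cells/well seeded for U2OS, 3000 cells/well for MEFs; grown 5 days with or without 10 μM inhibitor; run in triplicate. Inhibitors dissolved in DMSO, final DMSO in medium ≤1%. MEFs cultured in DMEM/10% FBS, glutamine, non-essential amino acids, sodium pyruvate.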

[9] = test system: MEF; assay: Inhibition of NUAK1 in NUAK1+/+ MEF cells assessed as reduction in MYPT1 phosphorylation at Ser445 residues at 10 uM after 16 hrs by immunoblot analysis; format: cell-based; settings: Mus musculus
Summary of the method: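 U2OS cells or NUAK1+/+ MEFs treated with or without 10 μM inhibitor for 16 h, then 20 min in EDTA-PBS dissociation buffer with 10 μM inhibitor or DMSO; detached by tapping and 70 g 3 min spin, lysed immediately and immunoblotted for MYPT1 p-Ser445; three separate experiments.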

Chain of Mitogen-activated protein kinase 13 (Homo sapiens) (O15264 whole entry, the tested form may be a part): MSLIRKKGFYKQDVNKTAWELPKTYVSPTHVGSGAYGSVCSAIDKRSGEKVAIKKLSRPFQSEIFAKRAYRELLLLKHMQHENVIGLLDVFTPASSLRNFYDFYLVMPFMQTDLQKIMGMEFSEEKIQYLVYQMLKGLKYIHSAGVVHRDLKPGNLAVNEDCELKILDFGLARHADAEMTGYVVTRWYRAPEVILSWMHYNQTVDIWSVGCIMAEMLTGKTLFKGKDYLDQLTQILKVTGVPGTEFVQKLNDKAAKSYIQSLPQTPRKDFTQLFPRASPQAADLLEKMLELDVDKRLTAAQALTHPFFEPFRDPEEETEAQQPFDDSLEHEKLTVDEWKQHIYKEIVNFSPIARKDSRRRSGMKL
Chain of MAP kinase-interacting serine/threonine-protein kinase 2 (Homo sapiens) (Q9HBH9 whole entry, looked up, the tested form may be a part): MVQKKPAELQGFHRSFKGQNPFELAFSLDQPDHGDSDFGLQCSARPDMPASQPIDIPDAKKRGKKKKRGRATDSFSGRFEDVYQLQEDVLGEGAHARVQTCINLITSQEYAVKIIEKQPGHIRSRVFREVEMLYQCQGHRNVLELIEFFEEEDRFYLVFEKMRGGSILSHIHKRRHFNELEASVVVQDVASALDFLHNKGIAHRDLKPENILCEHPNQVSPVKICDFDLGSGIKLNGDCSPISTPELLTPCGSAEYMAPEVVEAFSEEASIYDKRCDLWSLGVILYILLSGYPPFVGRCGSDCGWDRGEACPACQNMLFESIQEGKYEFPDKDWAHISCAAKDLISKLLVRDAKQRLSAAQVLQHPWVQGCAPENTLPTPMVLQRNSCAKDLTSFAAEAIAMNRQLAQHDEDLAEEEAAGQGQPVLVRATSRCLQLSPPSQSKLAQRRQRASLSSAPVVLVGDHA
Chain of Mitogen-activated protein kinase kinase kinase 11 (Homo sapiens) (Q16584 whole entry, looked up, the tested form may be a part): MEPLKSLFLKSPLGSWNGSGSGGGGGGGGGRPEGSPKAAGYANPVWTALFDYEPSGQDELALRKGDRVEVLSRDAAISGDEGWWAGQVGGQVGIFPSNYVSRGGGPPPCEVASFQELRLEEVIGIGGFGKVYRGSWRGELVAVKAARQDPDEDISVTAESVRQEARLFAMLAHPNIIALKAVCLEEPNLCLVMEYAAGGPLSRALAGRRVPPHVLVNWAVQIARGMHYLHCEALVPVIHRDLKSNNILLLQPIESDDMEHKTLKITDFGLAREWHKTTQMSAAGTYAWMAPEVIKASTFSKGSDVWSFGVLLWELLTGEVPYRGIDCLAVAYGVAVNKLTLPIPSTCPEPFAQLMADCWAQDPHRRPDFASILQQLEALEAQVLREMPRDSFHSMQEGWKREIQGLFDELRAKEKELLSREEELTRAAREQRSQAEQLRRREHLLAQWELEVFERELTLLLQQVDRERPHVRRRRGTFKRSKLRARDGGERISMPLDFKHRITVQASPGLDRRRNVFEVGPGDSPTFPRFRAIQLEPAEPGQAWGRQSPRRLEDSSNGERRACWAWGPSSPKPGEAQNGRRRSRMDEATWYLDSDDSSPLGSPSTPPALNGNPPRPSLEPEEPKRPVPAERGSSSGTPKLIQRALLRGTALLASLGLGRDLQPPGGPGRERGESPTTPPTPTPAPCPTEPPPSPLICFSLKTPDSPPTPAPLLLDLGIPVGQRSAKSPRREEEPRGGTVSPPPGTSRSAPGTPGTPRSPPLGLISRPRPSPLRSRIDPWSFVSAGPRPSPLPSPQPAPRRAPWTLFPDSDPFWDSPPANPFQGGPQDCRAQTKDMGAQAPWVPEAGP
Chain of Dual specificity tyrosine-phosphorylation-regulated kinase 3 (Homo sapiens) (O43781 whole entry, the tested form may be a part): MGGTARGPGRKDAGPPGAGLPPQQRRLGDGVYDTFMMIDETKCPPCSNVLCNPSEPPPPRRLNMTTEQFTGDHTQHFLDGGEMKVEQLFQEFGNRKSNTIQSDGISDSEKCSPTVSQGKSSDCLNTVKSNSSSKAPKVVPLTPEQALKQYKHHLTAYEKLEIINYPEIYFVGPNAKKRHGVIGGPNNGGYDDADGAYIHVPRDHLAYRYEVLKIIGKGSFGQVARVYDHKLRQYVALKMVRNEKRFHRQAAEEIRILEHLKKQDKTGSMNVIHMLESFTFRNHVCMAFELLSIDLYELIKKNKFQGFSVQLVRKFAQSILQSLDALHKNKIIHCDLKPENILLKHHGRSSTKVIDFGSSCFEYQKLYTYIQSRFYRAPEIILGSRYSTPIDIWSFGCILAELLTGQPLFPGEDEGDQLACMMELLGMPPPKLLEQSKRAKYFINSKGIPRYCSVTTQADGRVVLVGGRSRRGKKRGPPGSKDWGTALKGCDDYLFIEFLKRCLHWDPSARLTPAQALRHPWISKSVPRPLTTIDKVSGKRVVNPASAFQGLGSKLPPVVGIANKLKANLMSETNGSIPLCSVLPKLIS

With `CCC(=O)Nc1cccc(Oc2nc(Nc3ccc(N4CCN(C)CC4)cc3OC)ncc2Cl)c1` the Activity [1] was 63%, the Activity [2] was 84% and the Activity [3] was 75%. The Activity [4] was 71%, the Activity [5] was 73% and the inhibition [6] was “Dose-Dependent Effect”. For the same compound, the inhibition [7] was “Active”, the inhibition [8] was “Active” and the inhibition [9] was “Active”.

— ChEMBL document CHEMBL5705897, “Characterization of WZ4003 and HTH-01-015 as selective inhibitors of the LKB1-tumour-suppressor-activated NUAK kinases” (Biochem J, 2014)
